Measurements: ChEMBL document CHEMBL1127425, “Latent alkyl isocyanates as inhibitors of aldehyde dehydrogenase in vivo” (1994)

Key:
Rattus norvegicus = experiment: Compound was evaluated for blood acetaldehyde levels elicited by compound after ethanol administration to rat; format: functional
Outline: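 Fasted male Sprague-Dawley rats (160–200 g) got test agent at 1.0 mmol/kg ip at time zero, suspended in 2% aqueous CMC (peanut oil for the trifluoroacetyl pro-prodrug and N1-EtCP). Ethanol 2.0 g/kg ip followed at 2 h. Rats were killed 1 h after ethanol and blood AcH was measured. Chlorpropamide served as positive control and vehicle alone as control. Groups of three were used, repeated with three more when active. Results are mean ± SEM, ANOVA with Newman-Keuls.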

[1] = target: Aldehyde dehydrogenase, mitochondrial ALDH2 (Rattus norvegicus) (UniProt P11884); experiment: Evaluated for inhibition of class II mitochondrial Aldehyde dehydrogenase (ALDH) in osmotically disrupted mitochondria from rat; details: concentration not given here
[2] = target: Aldehyde dehydrogenase, mitochondrial (Rattus norvegicus) (UniProt P11884); experiment: Compound was evaluated for inhibition of class II aldehyde dehydrogenase in intact rat liver mitochondria in vitro at 1 mM
[3] = target: Aldehyde dehydrogenase, mitochondrial ALDH2 (Rattus norvegicus) (UniProt P11884); experiment: Evaluated for inhibition of hepatic mitochondrial Aldehyde dehydrogenase (ALDH) from rat; details: concentration not given here

Chain of Aldehyde dehydrogenase, mitochondrial ALDH2 (Rattus norvegicus) (P11884 whole entry, looked up): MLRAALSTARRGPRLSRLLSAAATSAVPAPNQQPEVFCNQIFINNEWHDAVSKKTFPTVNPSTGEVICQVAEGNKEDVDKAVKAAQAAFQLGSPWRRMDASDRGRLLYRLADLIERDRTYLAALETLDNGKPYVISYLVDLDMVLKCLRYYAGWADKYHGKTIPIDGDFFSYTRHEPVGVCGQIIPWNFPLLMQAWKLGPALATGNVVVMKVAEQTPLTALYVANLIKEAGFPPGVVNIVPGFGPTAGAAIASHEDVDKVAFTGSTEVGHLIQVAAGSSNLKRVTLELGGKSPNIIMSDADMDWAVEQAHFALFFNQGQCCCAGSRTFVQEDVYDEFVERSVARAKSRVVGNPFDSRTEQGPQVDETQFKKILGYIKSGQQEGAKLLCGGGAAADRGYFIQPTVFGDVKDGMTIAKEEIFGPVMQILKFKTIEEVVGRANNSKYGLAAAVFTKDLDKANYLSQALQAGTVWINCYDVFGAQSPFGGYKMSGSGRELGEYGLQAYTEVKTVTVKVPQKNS

Structure (SMILES) | Acetaldehyde level (Rattus norvegicus) [µM] | further results
CCCN(C(=O)N(CC)S(=O)(=O)c1ccc(Cl)cc1)C(=O)C(F)(F)F | ~450 | –
CCCNC(=O)SCc1ccccc1 | 550 | –
CCCNC(=O)n1c(=O)cc[nH]c1=O | 700 | –
CCCNC(=O)N(C)S(=O)(=O)c1ccc(Cl)cc1 | – | inhibition [1]: 74%; Inhibition [2]: 49%
CCCN1C(=O)CN(S(=O)(=O)c2ccc(Cl)cc2)C1=O | 20 | –
CCCNC(=O)N1C(=O)CNC1=O | ~0 | –
CCCNC(=O)NS(=O)(=O)c1ccc(Cl)cc1 [CHLORPROPAMIDE] | ~170 | –
CCCNC(=O)N(CC)S(=O)(=O)c1ccc(Cl)cc1 | ~410 | inhibition [3]: 78%
C=CCN(C(=O)NCCC)S(=O)(=O)c1ccc(Cl)cc1 | ~750 | –
CCCNC(=O)N1C(=O)c2ccccc2S1(=O)=O | ~500 | –
